Test results from ChEMBL document CHEMBL1159336, “Nodulisporic acids C, C1, and C2: a series of D-ring-opened nodulisporic acids from the fungus Nodulisporium sp” (2003).

Legend:
Type in all cases: functional
Aedes aegypti = assay: Insecticidal activity against Aedes aegypti
Method in brief: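 Mosquito larvae were exposed to test compounds and killing was scored. Activity is reported as the LD90 in ng/mL.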

Lucilia sericata = assay: Insecticidal activity against Lucilia sericata
Method in brief: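 Blowfly larvae were exposed to test compounds and killing was scored. Activity is reported as the LD90 in ng/mL.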

Ctenocephalides felis = assay: Insecticidal activity against Ctenocephalides felis

Compound: CC(C)=CCc1c2c(cc3c4c([nH]c13)[C@@]1(C)[C@@H](CC[C@H]3[C@](C)(/C=C/C=C(\C)C(=O)[O-])[C@@H](O)CC[C@@]31C)C4)C1=CC(C)(C)OC(C)(C)[C@H]1[C@@H]2O.[Na+] [NODULISPORIC ACID C SODIUM]
- LD90 (Aedes aegypti): 10000 ng/mL
- LD90 (Lucilia sericata): 10500 ng/mL
- LD90 (Ctenocephalides felis): 10 µg/mL

Compound: CC(C)=CCc1c2c(cc3c4c([nH]c13)[C@@]1(C)[C@@H](CC[C@@H]3[C@]1(C)CC[C@]1(O)O[C@H](/C=C(\C)C(=O)[O-])C[C@@]31C)C4)C1=CC(C)(C)OC(C)(C)[C@H]1[C@@H]2O.[Na+] [NODULISPORIC ACID C1]
- LD90 (Ctenocephalides felis): >100 µg/mL

Compound: IVERMECTIN
- LD90 (Aedes aegypti): 5 ng/mL
- LD90 (Lucilia sericata): 40 ng/mL
- LD90 (Ctenocephalides felis): 10 µg/mL

Compound: CC(C)=CCc1c2c(cc3c4c([nH]c13)[C@@]1(C)[C@@H](CC[C@@H]3[C@]1(C)CC[C@]1(O)O[C@H]([C@H](O)[C@H](C)C(=O)[O-])C[C@@]31C)C4)C1=CC(C)(C)OC(C)(C)[C@H]1[C@@H]2O.[Na+]
- LD90 (Ctenocephalides felis): >100 µg/mL

Compound: C=C(C)[C@H]1C(=O)c2c3c(cc4c5c(n1c24)[C@@]1(C)[C@@H](CC[C@@H]2[C@]1(C)CC[C@]1(O)O[C@H](/C=C(\C)C(=O)O)C[C@@]21C)C5)C1=CC(C)(C)OC(C)(C)[C@H]1[C@@H]3O [NODULISPORIC ACID A1]
- LD90 (Aedes aegypti): 200 ng/mL
- LD90 (Lucilia sericata): 300 ng/mL
- LD90 (Ctenocephalides felis): 5 µg/mL

Compound: C=C(C)[C@H]1C(=O)c2c3c(cc4c5c(n1c24)[C@@]1(C)C(CC[C@H]2[C@](C)(/C=C/C=C(\C)C(=O)O)[C@@H](O)CC[C@@]21C)C5)C1=CC(C)(C)OC(C)(C)C1[C@@H]3O (stereo not given in full) [NOD ACID A]
- LD90 (Aedes aegypti): 500 ng/mL
- LD90 (Lucilia sericata): 300 ng/mL
- LD90 (Ctenocephalides felis): 1 µg/mL

Compound: C=C(C)[C@H]1C(=O)c2c3c(cc4c5c(n1c24)[C@@]1(C)[C@@H](CC[C@@H]2[C@]1(C)CC[C@]1(O)O[C@H](C(O)C(C)C(=O)O)C[C@@]21C)C5)C1=CC(C)(C)OC(C)(C)[C@H]1[C@@H]3O (stereo not given in full) [NODULISPORIC ACID A2]
- LD90 (Aedes aegypti): 800 ng/mL
- LD90 (Lucilia sericata): 600 ng/mL
- LD90 (Ctenocephalides felis): 10 µg/mL

Compound: CN1C(=O)[C@]23C[C@H]4C(C)(C)[C@@]5(C[C@@]41CN2CC[C@@]3(C)O)C(=O)Nc1cc2c(cc15)OC(C)(C)C=CO2 [PARAHERQUAMIDE]
- LD90 (Aedes aegypti): 50000 ng/mL
- LD90 (Lucilia sericata): 50000 ng/mL
- LD90 (Ctenocephalides felis): >100 µg/mL
